Data on 14 compounds can be found in PubChem BioAssay.

The nature of test [1]: reducers of endogenous Her2 protein level, primary screen, SKBR3 breast tumor cells, AlphaScreen, ATP viability (AID 461;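 active = Her2 level under about 52% in both replicate screens, with viability over 70% of control, limit read from the data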;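 for Her2 level: lower value means less Her2 protein in the cells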;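 for viability: percent of carrier control wells set as 100% viability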). Particulars: 18-24 h, measured here: SKBR3 viability, ATP luminescence, at 10 µM. For orientation: Alpha assays give light when donor and acceptor beads are brought close together.
Test [2] deals with Receptor tyrosine-protein kinase erbB-2 (Homo sapiens) (UniProt P04626). The description is as above. Particulars: 18-24 h, at 10 µM, stronger effect = lower value.
Test [3] is described as follows: SK-BR-3 cell growth inhibitors, pilot screen, 24 h, human (AID 572;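 active = viability at or below 10% of carrier control in both of two separate runs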;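 note: compound exposure lasted between 18 and 24 h rather than exactly 24 h; 100% = carrier-treated control wells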). Particulars: SK-BR-3 viability, CellTiter-Glo luminescence, at 10 µM, stronger effect = lower value. (In ATP-based viability assays light output follows the ATP content of the culture.)
Test [4] can be described thus: HUVEC growth inhibition – cell-based, human, primary screen (AID 575).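 Note: 100% = median of untreated cell wells with 0.1% DMSO on each plate.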 Particulars: HUVEC proliferation, CellTiter-Glo luminescence, 72 h; at 10 µM; stronger effect = lower value. Summed up: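 Test system: primary human umbilical vein endothelial cells; medium: endothelial basal medium with 2% FBS plus growth supplements; dosing: 10 µM compound only; times: 72 h treatment at 37 °C; signal: CTG luminescence; read-out: % viability relative to median vehicle-well signal on each plate; control set: vehicle and MePR control wells; plate: 384-well, collagen-coated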

A short description of test [5]: growth inhibitors of H69AR lung tumor, primary screen, human, duplicate replicates (AID 580;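 active = viability at or under a set limit in both replicates, limit being median viability minus 3 SD, cut at about 48% in these data, passing the limit was not always enough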;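 note: 100% = mean luminescence of untreated wells and 0% = no signal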). Particulars: H69AR lung tumor cells viability, ATP luminescence, 72 h; at 10 µM; stronger effect = lower value.
The nature of test [6]: reversal of MRP1-mediated doxorubicin resistance, pilot screen, H69AR cells, doxorubicin co-treatment (AID 601;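 active = viability loss from added drug above about 55%, and viability with drug at most 40%, in both replicates, limit read from the data, passing the limit was not always enough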). Particulars: CellTiter-Glo, 72 h, at 10 µM; for differential viability (reversal): stronger effect = higher value.
A short description of test [7]: 384-well plate pilot, post-Golgi transport modulator project, inhibition of yeast transport mutant growth (AID 636; in the data active = inhibition above about 31%). Particulars: absorbance 615 nm, about 18 h, stronger effect = higher value.
The nature of test [8]: growth suppression of yeast trafficking mutant, preliminary HTS, modulators of trafficking downstream of Golgi apparatus project, 1536-format plate, OD 615 nm (AID 637; in the data active = inhibition above about 30%). Particulars: yeast transport mutant growth, absorbance 615 nm, 18 h; stronger effect = higher value.
Setting [9] is: H69AR cells + 2 uM doxorubicin, measured here: viability with 2 uM doxorubicin, stronger effect = lower value.
Where [10] appears, read: H69AR cells, compound alone cytotoxicity.

The source made the active and inactive calls.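 Rule for the calls, unless noted: active = viability at or below 30% in both replicate assays; inconclusive = viability at or below 30% in just one of the two assays; inactive = the rest.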

Receptor tyrosine-protein kinase erbB-2 (Homo sapiens), sequence (P04626 whole entry, looked up): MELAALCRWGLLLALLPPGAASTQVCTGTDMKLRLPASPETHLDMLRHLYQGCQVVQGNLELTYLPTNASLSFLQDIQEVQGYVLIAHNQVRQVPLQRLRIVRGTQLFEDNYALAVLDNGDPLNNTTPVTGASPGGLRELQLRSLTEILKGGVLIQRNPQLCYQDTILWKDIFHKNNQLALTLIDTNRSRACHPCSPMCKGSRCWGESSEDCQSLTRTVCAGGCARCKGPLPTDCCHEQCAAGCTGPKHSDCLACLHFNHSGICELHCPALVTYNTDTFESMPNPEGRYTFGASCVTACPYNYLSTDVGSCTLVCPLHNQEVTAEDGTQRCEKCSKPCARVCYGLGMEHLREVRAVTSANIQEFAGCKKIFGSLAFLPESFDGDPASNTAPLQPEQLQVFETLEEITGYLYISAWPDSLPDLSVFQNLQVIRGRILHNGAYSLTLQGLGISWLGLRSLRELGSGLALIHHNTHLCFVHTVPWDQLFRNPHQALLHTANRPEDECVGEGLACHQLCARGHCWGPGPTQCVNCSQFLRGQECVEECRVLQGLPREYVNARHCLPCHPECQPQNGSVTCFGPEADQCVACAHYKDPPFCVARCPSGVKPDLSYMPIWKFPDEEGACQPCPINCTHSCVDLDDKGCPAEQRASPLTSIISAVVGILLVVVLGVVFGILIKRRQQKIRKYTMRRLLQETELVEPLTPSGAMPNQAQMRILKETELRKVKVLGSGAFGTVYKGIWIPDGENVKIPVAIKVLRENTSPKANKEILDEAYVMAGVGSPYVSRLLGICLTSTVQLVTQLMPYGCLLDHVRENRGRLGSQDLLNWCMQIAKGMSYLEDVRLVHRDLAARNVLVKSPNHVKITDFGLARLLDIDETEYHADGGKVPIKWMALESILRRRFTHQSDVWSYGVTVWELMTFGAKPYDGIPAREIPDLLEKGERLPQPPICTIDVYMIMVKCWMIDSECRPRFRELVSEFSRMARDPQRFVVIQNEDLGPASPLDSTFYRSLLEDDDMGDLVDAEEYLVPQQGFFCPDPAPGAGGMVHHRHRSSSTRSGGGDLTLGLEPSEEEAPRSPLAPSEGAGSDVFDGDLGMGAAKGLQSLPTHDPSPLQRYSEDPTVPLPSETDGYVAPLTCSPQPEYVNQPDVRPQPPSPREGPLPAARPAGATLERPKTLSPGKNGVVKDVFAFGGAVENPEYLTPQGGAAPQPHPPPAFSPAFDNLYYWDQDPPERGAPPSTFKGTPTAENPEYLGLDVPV

Consider `NC(=O)C1(N2CCCCC2)CCN(C2CC(=O)N(Cc3cccs3)C2=O)CC1` (stereo not given), for which the viability (usually a read-out of living cells in per cent, often relative to untreated cells) in test [1] was 112%; in test [3], 112% (inactive); in test [4] it was 101% (inactive); in test [5] it was 98% (inactive); in test [6] (setting [9]), 91.3%; in test [6] (setting [10]), 98%. In addition, in test [2], the Her2 level is 103% (inactive). In addition, the differential viability (reversal) in test [6] (H69AR cells + 2 uM doxorubicin) is 6.76% (inactive). Further, the inhibition (in general, the change of the read-out against control, counted positive when it falls) in test [7] is -4.74% (inactive); in test [8], -0.48% (inactive).

Turning to `Cc1cnc(NC(=O)CSc2nc3ccccc3c(=O)[nH]2)s1`, the viability in test [1] is 89.5%; in test [3] it was 89.5% (inactive); in test [4], 76.5% (inactive); in test [5], 93.3% (inactive); in test [6] (setting [9]), 82.5%; in test [6] (setting [10]), 93.3%. In test [2], the Her2 level is 93.5% (inactive). The differential viability (reversal) in test [6] (H69AR cells + 2 uM doxorubicin) was 10.8% (inactive). Also, the inhibition in test [7] was -3.07% (inactive); in test [8], -6.19% (inactive).

Consider `CC(C)(O)C1=NOC(c2ccccc2)C1` (stereo not given), for which the viability in test [1] is 98%; in test [3] it was 98% (inactive); in test [4] it was 76.2% (inactive); in test [5], 71.1% (inactive); in test [6] (setting [9]), 85.8%; in test [6] (setting [10]), 71.1%. Moreover, in test [2], the Her2 level was 108% (inactive). In addition, the differential viability (reversal) in test [6] (H69AR cells + 2 uM doxorubicin) was -14.7% (inactive). The inhibition is -2.57% (inactive) in test [7] and 1.31% (inactive) in test [8].

As for `CCC(Sc1ccc2nnc(-c3ccc(F)cc3)n2n1)C(=O)OC` (stereo not given), the viability is 110% in test [1]; 110% (inactive) in test [3]; 86.4% (inactive) in test [4]; 83% (inactive) in test [5]; 38% in test [6] (setting [9]); 83% in test [6] (setting [10]). In addition, the Her2 level in test [2] is 90% (inactive). In addition, the differential viability (reversal) in test [6] (H69AR cells + 2 uM doxorubicin) is 45% (inactive). The figures for the inhibition in test [7] and in test [8] were -7.7% (inactive) and 2.5% (inactive), respectively.

As for `Cc1ccc(N=C2NC(=O)CS2)c(C)c1`, the viability was 71% in test [1]; 71% (inactive) in test [3]; 89.7% (inactive) in test [4]; 102% (inactive) in test [5]; 96.7% in test [6] (setting [9]); 102% in test [6] (setting [10]). The Her2 level in test [2] is 91% (inactive). The differential viability (reversal) in test [6] (H69AR cells + 2 uM doxorubicin) is 5.32% (inactive). Also, the inhibition is -5% (inactive) in test [7] and 5.57% (inactive) in test [8].

Take `Cc1ccc(CCNC(=O)C2CCCN(S(=O)(=O)c3cnc[nH]3)C2)cc1` (stereo not given): the viability in test [1] was 102%; in test [3], 102% (inactive); in test [4], 101% (inactive); in test [5], 101% (inactive); in test [6] (setting [9]) it was 94%; in test [6] (setting [10]), 101%. Further, the Her2 level in test [2] was 121% (inactive). Besides, the differential viability (reversal) in test [6] (H69AR cells + 2 uM doxorubicin) was 6.71% (inactive). In addition, the inhibition in test [7] is -0.8% (inactive); in test [8], -2.17% (inactive).

Turning to `COc1cc(C2C(C#N)=C(N)OC3=C2C(=O)CC(C)(C)C3)ccc1OC(=O)N1CCOCC1` (stereo not given), the viability in test [1] is 84.5%; in test [3] it was 84.5% (inactive); in test [4] it was 97.6% (inactive); in test [5] it was 98.8% (inactive); in test [6] (setting [9]), 94.2%; in test [6] (setting [10]), 98.8%. Further, the Her2 level in test [2] is 94.5% (inactive). For the same compound, in test [6] (H69AR cells + 2 uM doxorubicin), the differential viability (reversal) was 4.58% (inactive). In addition, the inhibition in test [7] was 1.49% (inactive); in test [8], -7.54% (inactive).

Consider `CCNc1nc(NCC)n2c(SCc3nc4ccccc4c(=O)[nH]3)nnc2n1`, for which the viability in test [1] was 100%; in test [3], 100% (inactive); in test [4], 106% (inactive); in test [5], 78.1% (inactive); in test [6] (setting [9]), 87.2%; in test [6] (setting [10]) it was 78.1%. Moreover, the Her2 level in test [2] was 112% (inactive). Further, the differential viability (reversal) in test [6] (H69AR cells + 2 uM doxorubicin) is -9.12% (inactive). Besides, the inhibition is -1.58% (inactive) in test [7] and -0.66% (inactive) in test [8].

As to `O=C(O)[C@@H]1CCCN1c1ncnc2sc3c(c12)CCC3`, the viability in test [1] was 128%; in test [3] it was 128% (inactive); in test [4] it was 98.3% (inactive); in test [5] it was 106% (inactive); in test [6] (setting [9]), 102%; in test [6] (setting [10]), 106%. In addition, the Her2 level in test [2] is 100% (inactive). Further, the differential viability (reversal) in test [6] (H69AR cells + 2 uM doxorubicin) was 3.99% (inactive). The inhibition in test [7] was -6.8% (inactive); in test [8], 0.32% (inactive).

Take `Cc1cc(C)c2nc(N)sc2c1`: the viability is 95.5% in test [1]; 95.5% (inactive) in test [3]; 105% (inactive) in test [4]; 103% (inactive) in test [5]; 85.8% in test [6] (setting [9]); 103% in test [6] (setting [10]). Moreover, the Her2 level in test [2] is 108% (inactive). In test [6] (H69AR cells + 2 uM doxorubicin), the differential viability (reversal) was 16.9% (inactive). Besides, the inhibition was -6.62% (inactive) in test [7] and -3.33% (inactive) in test [8].

`Cc1ccc(C(=O)NC2CC3CCCC(C2)N3C(=O)NC2CCCCC2)cc1` (stereo not given): the viability in test [1] was 92%; in test [3], 92% (inactive); in test [4], 111% (inactive); in test [5], 98.5% (inactive); in test [6] (setting [9]) it was 90.6%; in test [6] (setting [10]), 98.5%. Also, in test [2], the Her2 level was 109% (inactive). Besides, in test [6] (H69AR cells + 2 uM doxorubicin), the differential viability (reversal) is 7.93% (inactive). The inhibition in test [7] was -5.73% (inactive); in test [8], -2.1% (inactive).

For `Nc1c(Sc2ccccc2)c(=O)[nH]c(=O)n1Cc1ccccc1`, the viability in test [1] is 90.5%; in test [3], 90.5% (inactive); in test [4], 109% (inactive); in test [5] it was 102% (inactive); in test [6] (setting [9]), 93.2%; in test [6] (setting [10]), 102%. Further, the Her2 level in test [2] is 104% (inactive). Moreover, the differential viability (reversal) in test [6] (H69AR cells + 2 uM doxorubicin) was 8.38% (inactive). The inhibition in test [7] is -5.14% (inactive); in test [8], -6% (inactive).

Consider `CC(CN1CCN(C)CC1)OC(=O)c1ccc(Cl)cc1Cl` (stereo not given), for which the viability was 127% in test [1]; 127% (inactive) in test [3]; 88.6% (inactive) in test [4]; 102% (inactive) in test [5]; 88.2% in test [6] (setting [9]); 102% in test [6] (setting [10]). Further, the Her2 level in test [2] was 90.5% (inactive). In addition, in test [6] (H69AR cells + 2 uM doxorubicin), the differential viability (reversal) is 14% (inactive). Moreover, the inhibition is -4.53% (inactive) in test [7] and 10% (inactive) in test [8].

As to `CC(=O)c1nnn(-c2nc(N3CCCC3)nc(N(c3ccccc3)c3ccccc3)n2)c1C`, the viability is 87% in test [1]; 87% (inactive) in test [3]; 97.8% (inactive) in test [4]; 82.7% (inactive) in test [5]; 77% in test [6] (setting [9]); 82.7% in test [6] (setting [10]). Moreover, the Her2 level in test [2] was 76% (inactive). The differential viability (reversal) in test [6] (H69AR cells + 2 uM doxorubicin) was 5.7% (inactive). For the same compound, the inhibition was -2.89% (inactive) in test [7] and -3.45% (inactive) in test [8].
